According to ChEMBL document CHEMBL1157307, “Bioassay for the identification of natural product-based activators of peroxisome proliferator-activated receptor-gamma (PPARgamma): the marine sponge metabolite psammaplin A activates PPARgamma and induces apoptosis in human breast tumor cells” (J Nat Prod, 2006):
pEC50, pIC50: −log10 of the molar value. Blank lines part the entries; values can stand above or below the compound they belong to. Activity calls are given as the source filed them. The calls are words filed in the database; no cut-off is given here.

Legend:
[1] = molecular target: T1, Peroxisome proliferator-activated receptor gamma (Homo sapiens) (UniProt P37231); assay: Activation of PPARgamma transfected in human MCF7 cells at 100 to 300 uM after 48 hrs by luciferase reporter gene assay; format: cell-based
T1 sequence (whole entry): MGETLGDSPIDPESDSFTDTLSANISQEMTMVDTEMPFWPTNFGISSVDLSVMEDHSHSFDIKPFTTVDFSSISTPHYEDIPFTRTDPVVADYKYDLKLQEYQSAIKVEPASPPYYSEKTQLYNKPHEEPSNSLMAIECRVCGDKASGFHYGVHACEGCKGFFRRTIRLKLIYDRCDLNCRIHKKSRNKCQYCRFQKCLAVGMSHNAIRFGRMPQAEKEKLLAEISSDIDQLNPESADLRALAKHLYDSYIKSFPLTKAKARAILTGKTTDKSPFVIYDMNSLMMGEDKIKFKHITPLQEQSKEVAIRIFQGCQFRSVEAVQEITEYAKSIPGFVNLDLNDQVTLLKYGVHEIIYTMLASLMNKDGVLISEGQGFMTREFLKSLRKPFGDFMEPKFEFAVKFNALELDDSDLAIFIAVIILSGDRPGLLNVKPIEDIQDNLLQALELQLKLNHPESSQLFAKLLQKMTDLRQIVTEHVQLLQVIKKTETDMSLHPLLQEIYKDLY
Method in brief: (§1)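 MCF-7 or MDA-MB-231 cells grown in DMEM/F12 with 10% FCS at 37 °C, 5% CO2. Electroporated with pPPRE-aP2-tk-luc reporter (50 µg/mL) plus rat PPARγ construct pCMV-rPPARγ (10 µg/mL). Seeded 20,000 cells/well and left 20 h. Compound added in serum-free medium for 24 or 48 h. Cells lysed and luciferase read. Runs done in triplicate or quadruplicate.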

[2] = molecular target: T1, Peroxisome proliferator-activated receptor gamma (Homo sapiens); assay: Activation of PPARgamma transfected in human MDA-MB-231 cells at 100 to 300 uM after 48 hrs by luciferase reporter gene assay; format: cell-based; method in brief: as §1
MCF7 [3] = assay: Induction of apoptosis in human MCF7 cells assessed as chromosome fragmentation at 30 uM by fluorescent microscopy; format: functional, cell-based; settings: TDE = time-dependent effect
MCF7 [4] = assay: Antiproliferative activity against human MCF7 cells at 10 uM after 48 hrs by neutral red method; format: functional
Method in brief: (§2)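 MCF-7 cells plated as for the reporter assay (20,000/well, 20 h), then exposed 48 h to compound added in serum-free DMEM/F12. Viability read by neutral red uptake as absorbance at 540 nm, corrected at 630 nm. Triplicate, mean ± SD.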

T47D [5] = assay: Induction of apoptosis in human T47D cells assessed as chromosome fragmentation at 10 uM after 16 hrs by fluorescent microscopy
NCI-H1299 = assay: Activation of p21 promoter in human H1299 cells by reporter assay; format: functional, cell-based
T47D [6] = assay: Induction of apoptosis in human T47D cells assessed as chromosome fragmentation at 10 uM after 8 hrs by fluorescent microscopy
MCF7 [7] = assay: Antiproliferative activity against human MCF7 cells by neutral red method; format: functional, cell-based; method in brief: as §2
MCF7 [8] = assay: Antiproliferative activity against human MCF7 cells at 30 uM after 8 hrs by neutral red method; format: functional
Method in brief: (§3)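 Short exposure: MCF-7 cells treated at 3, 10 or 30 µM for 1, 2, 4 or 8 h. Then washed twice with serum-free medium and grown 96 h in medium with 10% FCS, compound-free. Neutral red absorbance at 540 nm, corrected at 630 nm. Triplicate.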

[9] = molecular target: T1, Peroxisome proliferator-activated receptor gamma (Homo sapiens); assay: Activation of PPARgamma transfected in human MCF7 cells at 10 uM by luciferase reporter gene assay; format: cell-based; method in brief: as §1
[10] = molecular target: T2, Peroxisome proliferator-activated receptor gamma (Homo sapiens, UniProt P37231); assay: Activation of PPARgamma transfected in human MCF7 cells by luciferase reporter gene assay; format: cell-based
T2 sequence (P37231 whole entry): T1 sequence (whole entry)

MCF7 [11] = assay: Antiproliferative activity against human MCF7 cells at 10 uM up to 8 hrs by neutral red method; format: functional, cell-based; method in brief: as §3
[12] = Inhibition of HDAC by cell-free enzyme assay
[13] = molecular target: T1, Peroxisome proliferator-activated receptor gamma (Homo sapiens); assay: Activation of PPARgamma transfected in human MCF7 cells at 10 uM after 48 hrs by luciferase reporter gene assay; format: cell-based; method in brief: as §1
MCF7 [14] = assay: Induction of apoptosis in human MCF7 cells assessed as chromosome fragmentation at 10 uM after 16 hrs by fluorescent microscopy; format: functional, cell-based
Method in brief: (§4)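 MCF-7 cells seeded at 80,000/well on coverslips and grown 16 h. Compound added (10 µM final) in an equal volume of serum-free medium; 30 nM taxol as control. After 4, 8 or 16 h, cells fixed in MeOH, washed in PBS and mounted in DAPI. Fragmented nuclei scored by fluorescence at 400×.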

MCF7 [15] = assay: Induction of apoptosis in human MCF7 cells assessed as chromosome fragmentation at 10 uM after 8 hrs by fluorescent microscopy; format: functional, cell-based; method in brief: as §4
[16] = molecular target: T1, Peroxisome proliferator-activated receptor gamma (Homo sapiens); assay: Activation of GAL4 fused human PPARgamma ligand binding domain transfected in african green monkey CV1 cells at 10 uM by CAT reporter assay; format: cell-based; settings: CV-1

- Activity [1]: inactive
- Activity [2]: inactive
SMILES: COc1ccc2c(c1)c(CC(=O)O)c(C)n2C(=O)c1ccc(Cl)cc1

SMILES: CC(=O)O[C@H]1C(=O)[C@@]2(C)[C@H]([C@H](OC(=O)c3ccccc3)[C@]3(O)C[C@H](OC(=O)[C@H](O)[C@@H](NC(=O)c4ccccc4)c4ccccc4)C(C)=C1C3(C)C)[C@]1(OC(C)=O)CO[C@@H]1C[C@@H]2O
- Activity (MCF7 [3]): tde

- pIC50 (MCF7 [7]): 5.30
- Activity [9]: Active
- pEC50 [10]: 5.24
- pIC50 [12]: 8.38
- Activity [13]: Active
SMILES: O=C(NCCSSCCNC(=O)/C(Cc1ccc(O)c(Br)c1)=N/O)/C(Cc1ccc(O)c(Br)c1)=N/O [PSAMMAPLIN A]
- Activity (MCF7 [4]): 62%
- Activity (T47D [5]): Active
- AC50 (NCI-H1299): 7.5 µM
- Activity (T47D [6]): Active
- Activity (MCF7 [8]): 36%
- Activity (MCF7 [11]): inactive
- Activity (MCF7 [14]): Active
- Activity (MCF7 [15]): Active

- Activity [16]: Active
SMILES: CC1(COc2ccc(CC3SC(=O)NC3=O)cc2)CCCCC1 (configuration not stated)
